Test [1] concerns the target T1, Amyloid-beta precursor protein (Homo sapiens, UniProt P05067). The test is described as follows: Inhibition of gamma-secretase assessed as reduction of membrane A-beta-40 level. The procedure, abridged:
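Membrane-based γ-secretase assay with Aβ40 as read-out; IC50 in nM, reported as means of two experiments.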

For test [2], the target named is T1, Amyloid-beta precursor protein. The test is described as follows: Inhibition of gamma-secretase assessed as reduction of cell A-beta-40 level.

The values below come from BindingDB's records for doi:10.1016/j.bmcl.2007.08.013 (Schering-Plough Research Institute, 2007).

Molecules are shown by their SMILES.

As a reminder, the IC50 is the point on the concentration scale where inhibition reaches its midpoint.

T1 sequence (P05067 whole entry): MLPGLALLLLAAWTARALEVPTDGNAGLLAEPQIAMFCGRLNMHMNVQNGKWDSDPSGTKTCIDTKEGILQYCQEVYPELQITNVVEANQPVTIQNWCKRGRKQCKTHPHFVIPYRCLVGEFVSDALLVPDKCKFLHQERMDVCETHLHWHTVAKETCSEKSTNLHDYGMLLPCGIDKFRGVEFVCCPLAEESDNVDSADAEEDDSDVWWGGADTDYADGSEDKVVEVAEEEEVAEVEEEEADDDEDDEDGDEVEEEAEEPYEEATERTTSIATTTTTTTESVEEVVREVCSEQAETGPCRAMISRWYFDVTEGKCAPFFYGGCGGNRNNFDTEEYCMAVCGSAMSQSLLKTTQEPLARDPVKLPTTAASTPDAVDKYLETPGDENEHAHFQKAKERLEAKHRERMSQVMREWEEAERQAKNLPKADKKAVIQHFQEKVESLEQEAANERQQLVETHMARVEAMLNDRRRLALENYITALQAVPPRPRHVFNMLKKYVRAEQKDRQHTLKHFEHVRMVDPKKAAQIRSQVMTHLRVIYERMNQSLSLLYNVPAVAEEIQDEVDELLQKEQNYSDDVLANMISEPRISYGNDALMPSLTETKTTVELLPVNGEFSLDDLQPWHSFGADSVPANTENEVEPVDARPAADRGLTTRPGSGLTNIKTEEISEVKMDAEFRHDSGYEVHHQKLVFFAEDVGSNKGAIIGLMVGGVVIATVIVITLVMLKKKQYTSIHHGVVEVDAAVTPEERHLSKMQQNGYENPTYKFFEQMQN

For the molecule `CC[C@@H]1CCC[C@H](C2(OC(=O)N3CCC(N4CCCCC4)CC3)CC2)N1S(=O)(=O)c1cc(F)cc(F)c1` [1-((2R,6R)-1-(3,5-difluorophenylsulfonyl)-6-ethylpiperidin-2-yl)cyclopropyl 4-(piperidin-1-yl)piperidine-1-carboxylate], the IC50 in test [1] was determined as 29 nM; in test [2] it was 144 nM.
The matching figures for `CC[C@@H]1CCC[C@H](C2(OC(=O)N3CCC(CCO)(OC)CC3)CC2)N1S(=O)(=O)c1ccc(Cl)cc1` [1-((2R,6R)-1-(4-chlorophenylsulfonyl)-6-ethylpiperidin-2-yl)cyclopropyl 4-(2-hydroxyethyl)-4-methoxypiperidine-1-carboxylate]: 9 nM and 20 nM.
Consider `CC[C@@H]1CCC[C@H](C2(OC(=O)N3CCN(C(C)(C)CO)CC3)CC2)N1S(=O)(=O)c1ccc(F)cc1` [1-((2R,6R)-6-ethyl-1-(4-fluorophenylsulfonyl)piperidin-2-yl)cyclopropyl 4-(1-hydroxy-2-methylpropan-2-yl)piperazine-1-carboxylate], for which the IC50 in test [1] stood at 10 nM; in test [2], 25 nM.
On to `O=C(OC1([C@H]2CCC[C@@H](c3cc(F)cc(F)c3)N2S(=O)(=O)c2ccc(Cl)cc2)CC1)N1CCC(N2CCCCC2)CC1` [1-((2R,6S)-1-(4-chlorophenylsulfonyl)-6-(3,5-difluorophenyl)piperidin-2-yl)cyclopropyl 4-(piperidin-1-yl)piperidine-1-carboxylate], for which the IC50 in test [1] worked out at 0.3 nM.
Turning to `CC[C@@H]1CCC[C@H](C2(OC(=O)N3CCN(CCO)[C@@H](C)C3)CC2)N1S(=O)(=O)c1ccc(Cl)cc1` [(S)-1-((2R,6R)-1-(4-chlorophenylsulfonyl)-6-ethylpiperidin-2-yl)cyclopropyl 4-(2-hydroxyethyl)-3-methylpiperazine-1-carboxylate], the IC50 in test [1] stood at 13 nM; in test [2], 10 nM.
